Experimental data: paper PMC4009363 (Nature chemical biology, 2013)
pEC50: −log10 of the molar value. Like-named read-outs stand apart in the source and are kept apart here.

Key:
[1] = tested on: LSCe cells on pretreated OP9 stroma; experiment: Stromal pretreatment screen; type: cell-based, mouse
[2] = tested on: patient-derived, primary human leukemia cells; experiment: Human CAFC assay, patient-derived leukemia cells on MS-5 stroma; type: cell-based; conditions: lovastatin: treated 6 days, assessed at 5 weeks (2 weeks for FLT3-ITD)
In short: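 CD34-enriched cells from bone marrow/peripheral blood of AML patients (presentation or relapse) seeded on MS-5 mouse stroma (20,000/well, 96-well, plated 1 day earlier, 37°C/5% CO₂). Seeding density set for one cobblestone per control well at 5 weeks. Medium: α-MEM, 12.5% FCS, 12.5% horse serum, monothioglycerol, 1 µM hydrocortisone, 20 ng/ml human IL-3. Test compound added next day (0.2% DMSO final) for 6 days, then rinsed and refed; half media change at 3 weeks. Score: fraction of replicate wells with ≥6 tightly packed cells beneath stroma.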

LSCe cells [3] = experiment: LSCe cell co-culture cobblestone area; type: cell-based, mouse; conditions: for pEC50: read-out: EC50 for LSCe cells in co-culture (cobblestone area formation), MLL-AF9 LSCe cells in co-culture with stroma; for selective inhibition of LSCe cells relative to normal HSPCs: co-culture; for validated hit from the screen: inhibits LSCe cells relative to normal HSPCs, no significant stromal toxicity
[4] = tested on: dsRed+ LSCe cells and GFP+ HSPCs; experiment: BMSC stromal pretreatment with admixed LSCe cells and HSPCs; type: cell-based, mouse; conditions: bone marrow stromal cells pretreated for 3 days
In short: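 Wild-type C57BL/6 BMSC monolayers (384-well) treated with test compound for 3 days at 33°C/5% CO₂, then rinsed twice with PBS. 1200 GFP⁺ HSPCs (UbiquitinC-GFP mice) and 1200 dsRed⁺ LSCe cells plated together onto them. 5 days later, wells imaged at 10x in dsRed and GFP channels; total cell area per channel per well quantified. Mean ± SEM of quadruplicates.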

[5] = tested on: human AML cell lines (U937, THP-1, NOMO-1, SKM-1, NB4, and OCI-AML3); experiment: Human AML cell line viability screen; type: cell-based; conditions: for pEC50: Homo sapiens
[6] = tested on: OP9 or BMSC stromal cells; experiment: Stromal toxicity screen; type: cell-based, mouse; conditions: stroma pretreatment
In short: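 OP9 (6,750/well) or primary BMSC (2,000/well) stromal cells plated in 384-well plates. After 24 h, test compound added at 8 concentrations; incubated 72 h at 37°C/5% CO₂. Viability read by CellTiter-Glo ATP luminescence. Toxicity called when mean signal fell 3 SD (BMSC) or 5 SD (OP9) below DMSO control at concentrations below 20 μM.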

normal HSPCs = experiment: HSPC co-culture on primary bone marrow stromal cells; type: cell-based, mouse
In short: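 Normal mouse HSPCs (400 per well) were plated in 384-well format on primary CD105⁺ bone-marrow stromal cells and held at 33°C/5% CO₂. The stroma was isolated from GFP-transgenic or wild-type C57BL/6 mice by anti-CD105 magnetic-bead selection and grown 2–3 days at 33°C before use. Test compound was run at 8–12 concentrations in duplicate, with a cytotoxic control at 22 μM.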

LSCe cells [7] = experiment: Gene-expression profiling of LSCe cells with GSEA; type: cell-based, mouse; conditions: 5 μM, 6 hours, in suspension
In short: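 250,000 LSCe cells per sample exposed to test compound or DMSO (n = 5 and 2, respectively) for 6 h in suspension in IMDM, 10% FBS, 1% Pen-Strep. RNA extracted, amplified, and hybridized to Illumina MouseRef-8 v2.0 Expression BeadChips.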

murine AML cell lines = experiment: Murine myeloid cell line viability; type: cell-based; conditions: Mus musculus, 72 h, read-out: EC50 against murine AML cell lines
[8] = tested on: normal HSPC (CD34+ cells from umbilical cord blood); experiment: Human CAFC assay, normal CD34+ cord blood cells on MS-5 stroma; type: cell-based; conditions: treated 6 days, assessed at 5 weeks
[9] = tested on: dsRed+ LSCe cells and GFP+ HSPCs; experiment: Admixed LSCe cells and HSPCs co-cultured with primary BMSCs, direct treatment; type: cell-based, mouse; conditions: 200 nM lovastatin, assessed 5 days later
In short: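 Primary BMSC monolayers from C57BL/6 mice plated in 384-well format. 3 days later, 800 dsRed⁺ LSCe cells and 1600 GFP⁺ HSPCs (UbiquitinC-GFP mice) added. Test compound or DMSO added 24 h later and incubated 5 days. Wells imaged in dsRed and GFP channels at 10x; total cell area per well quantified for each channel. Mean ± SEM of quadruplicates, two independent experiments.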

MOZ-TIF2 LSCe cells = experiment: MOZ-TIF2 LSCe cell co-culture with BMSCs; type: cell-based; conditions: Mus musculus, BMSC, read-out: EC50, MOZ-TIF2 LSCe cells in co-culture
LSCe cells [10] = experiment: Limiting dilution syngeneic transplantation of ex vivo treated LSCe co-cultures; design: species or system mouse; conditions: 500 to 10,000 LSCe cells, 24-hour ex vivo exposure to 5 μM lovastatin in co-culture with BMSCs
LSCe cells and HSPCs = conditions: mixed cultures exposed ex vivo 48 hours to 5 μM lovastatin; relative to DMSO
LSCe cells [11] = experiment: Mevalonate rescue of lovastatin treatment in LSCe/OP9 co-culture; type: cell-based, mouse; conditions: 2 mM mevalonate, 1 μM lovastatin, OP9 stroma
In short: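 GFP⁺ OP9 stroma (13,500 per well) was plated on gelatin-coated 96-well plates. After 24 h, 2,000 sorted mouse LSCe cells were added. About 24 h later, 2 mM mevalonolactone and/or 1 μM lovastatin were added together, at constant DMSO (0.2% final). After 3 days, medium was fully changed and reagents were re-added.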

FLT3-mutated AML = conditions: cited from earlier work
AML = conditions: phase 1 clinical trial in AML; cited from earlier work

## CC1(C)C(C(=O)Nc2ccc(S(=O)(=O)c3ccc(NC(=O)C4C(C)(C)C4(C)C)cc3)cc2)C1(C)C [BRD7116]
[1]
  change in stromal morphology: not accompanied by an obvious change in stromal morphology
[2]
  activity against patient-derived primary human leukemia cells (cobblestone area formation): showed activity
LSCe cells [3]
  pEC50: 6.70
[4]
  relative inhibition of LSCe cells and HSPCs on pretreated stroma: preferentially inhibited the LSCe cells compared to HSPCs
[5]; at 20 μM
  inhibition of AML cell lines: ~ 50%
[6]
  stromal cell viability (CellTiter-Glo): without evidence of altered stromal cell viability
Normal HSPCs; co-cultured on primary BMSC stroma
  activity against normal HSPCs: limited activity
LSCe cells [7]
  transcriptional changes (GSEA): induced transcriptional changes consistent with myeloid differentiation

## CC(C)c1c(C(=O)Nc2ccccc2)c(-c2ccccc2)c(-c2ccc(F)cc2)n1CC[C@@H](O)C[C@@H](O)CC(=O)O [atorvastatin]
LSCe cells [3]
  selective inhibition of LSCe cells relative to normal HSPCs: selectively inhibited LSCe cells relative to normal HSPCs

## CC1=C(O)C(=O)C=C2C1=CC=C1[C@@]2(C)CC[C@@]2(C)[C@@H]3C[C@](C)(C(=O)O)CC[C@]3(C)CC[C@]12C [celastrol]
LSCe cells [3]
  validated hit from the screen: among the 155 validated hits

## COCc1c(C(C)C)nc(C(C)C)c(/C=C/[C@@H](O)C[C@@H](O)CC(=O)O)c1-c1ccc(F)cc1 [cerivastatin]
LSCe cells [3]
  selective inhibition of LSCe cells relative to normal HSPCs: selectively inhibited LSCe cells relative to normal HSPCs

## CC(C)n1c(/C=C/C(O)CC(O)CC(=O)O)c(-c2ccc(F)cc2)c2ccccc21 (centres unmarked) [fluvastatin]
LSCe cells [3]
  selective inhibition of LSCe cells relative to normal HSPCs: selectively inhibited LSCe cells relative to normal HSPCs

## CC[C@H](C)C(=O)O[C@H]1C[C@@H](C)C=C2C=C[C@H](C)[C@H](CC[C@@H]3C[C@@H](O)CC(=O)O3)[C@H]21 [lovastatin]
Murine AML cell lines
  pEC50: < 5.70
[8]
  inhibition of normal HSPC cobblestone area formation: no inhibition
[9]
  relative inhibition of admixed LSCe cells and HSPCs: selectively inhibited the dsRed^+ leukemia cells while sparing the GFP^+ HSPCs
MOZ-TIF2 LSCe cells
  pEC50: > 6.60
[2]
  activity against patient-derived primary human leukemia cells (cobblestone area formation): inhibited cobblestone area formation for all 6 patient-derived AML samples
LSCe cells [3]
  pEC50: ~6.70
[5]; read-out: EC50 against human AML cell lines
  pEC50: < 5.70
LSCe cells [10]
  leukemia development after transplantation: only one animal in the lovastatin group developed leukemia by 11.5 weeks
LSCe cells and HSPCs
  survival of transplanted mice: survived substantially longer
Normal HSPCs; concentrations as high as 20 μM, co-culture with BMSCs
  toxicity to normal HSPCs: no apparent toxicity

## CC(O)(CCO)CC(=O)O (centres unmarked) [mevalonate]
LSCe cells [11]
  rescue of the anti-leukemia effects of lovastatin: fully rescued

## CCCCc1ccc2[nH]c(NC(=O)OC)nc2c1 [parbendazole]
[5]; read-out: EC50, AML cell line viability
  pEC50: > 6.20

## C=C1C(=O)O[C@H]2[C@H]1CC/C(C)=C/CC[C@@]1(C)O[C@@H]21 [parthenolide]
LSCe cells [3]
  validated hit from the screen: among the 155 validated hits

## CC[C@H](C)C(=O)O[C@H]1C[C@H](O)C=C2C=C[C@H](C)[C@H](CC[C@@H](O)C[C@@H](O)CC(=O)O)[C@H]21 [pravastatin]
FLT3-mutated AML
  scoring in model of FLT3-mutated AML: did not score
AML
  anti-leukemia effect in patients: preliminary evidence of an anti-leukemia effect
LSCe cells [3]
  scoring in LSCe co-culture assay: did not score

## CC(C)c1nc(N(C)S(C)(=O)=O)nc(-c2ccc(F)cc2)c1/C=C/[C@@H](O)C[C@@H](O)CC(=O)O [rosuvastatin]
LSCe cells [3]
  selective inhibition of LSCe cells relative to normal HSPCs: selectively inhibited LSCe cells relative to normal HSPCs

## CCC(C)(C)C(=O)O[C@H]1C[C@@H](C)C=C2C=C[C@H](C)[C@H](CC[C@@H]3C[C@@H](O)CC(=O)O3)[C@H]21 [simvastatin]
LSCe cells [3]
  selective inhibition of LSCe cells relative to normal HSPCs: selectively inhibited LSCe cells relative to normal HSPCs

## Cc1c(C)c2c(c(C)c1O)CCC(C)(COc1ccc(CC3SC(=O)NC3=O)cc1)O2 (centres unmarked) [troglitazone]
[1]
  change in stromal morphology: dose-dependent adipocytic change in the stroma
[5]; concentrations as high as 35 μM
  sensitivity of AML cell lines: none of the AML cell lines tested was sensitive
